Measurements: ChEMBL document CHEMBL2146408, “Primary amino acid derivatives: compounds with anticonvulsant and neuropathic pain protection activities” (J Med Chem, 2011)
Active and inactive are the calls of the source. The calls are words filed in the database; no cut-off is given here.

Columns and labels:
[1] = Neurotoxicity in ip dosed NMRI mouse assessed as minimal motor impairment after 30 mins; assay type: toxicity, organism-based; details: in vivo
In short: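 Adult male NMRI mice dosed ip at UCB Pharma. Neurological toxicity was scored on the rotorod test 30 min after dosing.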

Mus musculus [2] = assay: Anticonvulsant activity in ip dosed CF1 mouse assessed as protection against maximal electroshock-induced seizure after 30 mins; assay type: functional; details: 0.5 h
In short: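 Adult male albino CF-1 (Carworth Farms No. 1) mice dosed ip under the NINDS ASP; maximal electroshock seizure test. For compounds with sufficient activity, a dose-response curve was run at the time of peak effect (hours).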

Mus musculus [3] = assay: Anticonvulsant activity in NMRI mouse assessed as protection against subcutaneous pentylenetetrazol-induced seizure at 30 to 300 mg/kg, ip after 0.5 to 4 hrs; assay type: functional, organism-based
[4] = Neurotoxicity in po dosed Sprague-Dawley rat assessed as minimal motor impairment after 30 mins by rotorod test; assay type: toxicity, organism-based; details: in vivo
Rattus norvegicus [5] = species on record: Rattus norvegicus; assay: Protective index, ratio of TD50 for Sprague-Dawley rat to ED50 for Sprague-Dawley rat by maximal electroshock seizure test; assay type: functional
In short: (§1)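 Protective index computed as rotorod (mice) or behavioral (rats) TD50 divided by MES ED50, both in mg/kg in the same species and route.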

Rattus norvegicus [6] = assay: Anticonvulsant activity in po dosed Sprague-Dawley rat assessed as protection against maximal electroshock-induced seizure after 30 mins; assay type: functional; details: 0.5 h
Mus musculus [7] = assay: Antinociceptive activity in ip dosed NMRI mouse assessed as inhibition of formalin-induced neuropathic pain after 30 mins; assay type: functional; details: 0.5 h
In short: (§2)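 NMRI mice dosed ip at UCB Pharma, then tested in the formalin model of neuropathic pain. ED50 in mg/kg read 30 min after administration. Single-dose runs report the percentage protected.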

Mus musculus [8] = assay: Anticonvulsant activity in ip dosed NMRI mouse assessed as protection against 6 Hz psychomotor seizure after 30 mins; assay type: functional; details: 0.5 h; for minimal effective dose: read-out: MED
In short: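 Adult male NMRI mice dosed ip (UCB Pharma). 6 Hz psychomotor seizure model at 44 mA, per Kaminski and co-workers.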

Mus musculus [9] = assay: Anticonvulsant activity in ip dosed NMRI mouse assessed as protection against maximal electroshock-induced seizure after 30 mins; assay type: functional; details: 0.5 h
In short: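 Adult male NMRI mice dosed ip (UCB Pharma). MES test run per the Klitgaard procedure. […] Single-dose runs report the percentage of animals protected.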

Mus musculus [10] = assay: Antinociceptive activity in NMRI mouse assessed as inhibition of formalin-induced neuropathic pain at 74 mg/kg, ip after 30 mins; assay type: functional; set-up: scale not given: the % may be the effect or the level left; details: route intraperitoneal; in short: as §2
[11] = Neurotoxicity in ip dosed CF1 mouse assessed as minimal motor impairment after 30 mins; assay type: toxicity, organism-based; details: in vivo
Mus musculus [12] = assay: Antinociceptive activity in NMRI mouse assessed as inhibition of formalin-induced neuropathic pain at 68 mg/kg, ip after 30 mins; assay type: functional; set-up: scale not given: the % may be the effect or the level left; details: route intraperitoneal; in short: as §2
Mus musculus [13] = species on record: Mus musculus; assay: Protective index, ratio of TD50 for NMRI mouse to ED50 for NMRI mouse formalin-induced neuropathic pain model; assay type: functional
Mus musculus [14] = species on record: Mus musculus; assay: Protective index, ratio of TD50 for NMRI mouse to ED50 for NMRI mouse by maximal electroshock seizure test; assay type: functional; in short: as §1

## COC[C@H](NC(C)=O)C(=O)NCc1ccccc1
[1]
  TD50 at 0.5 h: > 300 mg/kg

## CC(=O)N[C@@H](C(=O)NCc1ccccc1)C(C)(C)C
[1]
  TD50 at 0.5 h: > 300 mg/kg
Mus musculus [2]
  ED50: > 300 mg/kg

## C[C@@H](N)C(=O)NCc1ccccc1
Mus musculus [3]
  Activity: inactive
[1]
  TD50 at 0.5 h: < 100 mg/kg
[4]
  TD50 at 0.5 h: > 30 mg/kg
Rattus norvegicus [5]
  Ratio TD50/ED50: >1.5
Rattus norvegicus [6]
  ED50: 19 mg/kg

## CCCOCC(N)C(=O)NCc1ccccc1 (racemic)
Mus musculus [7]
  ED50: > 130 mg/kg
Mus musculus [8]
  ED50: > 130 mg/kg
Mus musculus [9]
  ED50: 69 mg/kg

## CC(=O)NC(C(=O)NCc1ccccc1)c1cccs1 (stereo unspecified)
Mus musculus [2]
  ED50: 45 mg/kg

## COC[C@@H](NC(C)=O)C(=O)NCc1ccccc1 [LACOSAMIDE]
Mus musculus [3]
  Activity: inactive
[4]
  TD50 at 0.5 h: > 500 mg/kg

## NC(CN1CCOCC1)C(=O)NCc1ccccc1 (racemic)
Mus musculus [7]
  ED50: 69 mg/kg
Mus musculus [8]
  ED50: > 84 mg/kg
Mus musculus [9]
  ED50: 89 mg/kg

## CC(C)(C)[C@H](N)C(=O)NCc1ccccc1
Mus musculus [3]
  Activity: inactive
[1]
  TD50 at 0.5 h: 100 mg/kg
[4]
  TD50 at 0.5 h: > 30 mg/kg
Rattus norvegicus [6]
  ED50: > 30 mg/kg

## C#CCOCC(N)C(=O)NCc1ccccc1 (racemic)
Mus musculus [7]
  ED50: 74 mg/kg
Mus musculus [8]
  minimal effective dose: 130 mg/kg
Mus musculus [10]
  Activity: 27%
Mus musculus [9]
  ED50: 46 mg/kg
[11]
  TD50 at 0.5 h: 47 mg/kg

## NCC(N)C(=O)NCc1ccccc1 (racemic)
Mus musculus [9]
  ED50: > 68 mg/kg

## CC(=O)NC(C(=O)NCc1ccccc1)c1ccsc1 (racemic)
Mus musculus [2]
  ED50: 88 mg/kg

## COCC(N)C(=O)NCc1ccccc1 (racemic)
[1]
  TD50 at 0.5 h: 290 mg/kg
Mus musculus [2]
  ED50: 84 mg/kg

## CCCC(N)C(=O)NCc1ccccc1 (racemic)
Mus musculus [8]
  minimal effective dose: 120 mg/kg
Mus musculus [9]
  ED50: 39 mg/kg
Mus musculus [12]
  Activity: 17%

## NC(CO)C(=O)NCc1ccccc1 (racemic)
Mus musculus [7]
  ED50: > 62 mg/kg
Mus musculus [8]
  ED50: > 62 mg/kg
Mus musculus [9]
  ED50: > 62 mg/kg
Mus musculus [13]
  Ratio TD50/ED50: >1.8
[11]
  TD50 at 0.5 h: > 110 mg/kg

## CC(C)[C@H](N)C(=O)NCc1ccccc1
Mus musculus [3]
  Activity: inactive
[1]
  TD50 at 0.5 h: > 300 mg/kg

## CCC(NC(C)=O)C(=O)NCc1ccccc1 (racemic)
[1]
  TD50 at 0.5 h: > 300 mg/kg
Mus musculus [2]
  ED50: < 100 mg/kg

## CCCC[C@@H](N)C(=O)NCc1ccccc1
Mus musculus [7]
  ED50: > 71 mg/kg
Mus musculus [8]
  ED50: 93 mg/kg
Mus musculus [9]
  ED50: 23 mg/kg

## COC[C@H](N)C(=O)NCc1ccccc1
Mus musculus [13]
  Ratio TD50/ED50: 0.5

## N[C@H](CO)C(=O)NCc1ccccc1
Mus musculus [7]
  ED50: > 62 mg/kg
Mus musculus [8]
  ED50: > 62 mg/kg
Mus musculus [9]
  ED50: > 62 mg/kg
[11]
  TD50 at 0.5 h: > 110 mg/kg

## CC(=O)N[C@@H](C)C(=O)NCc1ccccc1
[1]
  TD50 at 0.5 h: 840 mg/kg

## O=C1NC(=O)C(c2ccccc2)(c2ccccc2)N1 [PHENYTOIN]
[4]
  TD50 at 0.5 h: > 3000 mg/kg

## C=CCOCC(NC(C)=O)C(=O)NCc1ccccc1 (racemic)
[1]
  TD50 at 0.5 h: < 30 mg/kg
Mus musculus [2]
  ED50: < 30 mg/kg

## CC(N)C(=O)NCc1ccccc1 (racemic)
Mus musculus [3]
  Activity: inactive
[1]
  TD50 at 0.5 h: > 300 mg/kg
[4]
  TD50 at 0.5 h: > 500 mg/kg
Rattus norvegicus [5]
  Ratio TD50/ED50: >36
Mus musculus [2]
  ED50: > 100 mg/kg
Rattus norvegicus [6]
  ED50: 14 mg/kg

## CCC[C@@H](N)C(=O)NCc1ccccc1
Mus musculus [7]
  ED50: 35 mg/kg
Mus musculus [8]
  minimal effective dose: 66 mg/kg
Mus musculus [9]
  ED50: 21 mg/kg
Mus musculus [13]
  Ratio TD50/ED50: 1.6
[11]
  TD50 at 0.5 h: 57 mg/kg
Mus musculus [14]
  Ratio TD50/ED50: 2.8

## CC(=O)N[C@@H](C(=O)NCc1ccccc1)C(C)C
[1]
  TD50 at 0.5 h: > 300 mg/kg
Mus musculus [2]
  ED50: < 100 mg/kg

## N[C@H](Cc1ccccc1)C(=O)NCc1ccccc1
Mus musculus [7]
  ED50: > 37 mg/kg
Mus musculus [8]
  minimal effective dose: 81 mg/kg
Mus musculus [9]
  ED50: 40 mg/kg
